Measurements gathered from unrelated publications.
Protocols differ between the studies behind these lines. ≈ marks a conversion by molar mass, not a printed value.

SMILES | tested on | test | system | setting | endpoint | value
N=C(CC(O)c1cc2c(F)cc(F)cc2c2cc(C(F)(F)F)ccc12)Nc1ccc(Br)cc1 (stereo not shown) | Plasmodium knowlesi | parasite growth, SYBR Green |  |  | IC50 | 0.0033 µM
NC(=O)c1nc(F)c[nH]c1=O | Influenza A virus | viral replication, inhibitor | H1N1 PR/8 |  | EC50 | 1.32 µM
O=C1c2ccccc2-c2c3c(cc4ccnc1c24)OCO3 | HuCC-A1 | cell growth or viability, MTT |  | 75 h | IC50 | 10 µM
O=c1[nH]c(=O)n([C@H]2C[C@H](O)[C@@H](CO)O2)cc1F | Influenza A virus | viral replication, inhibitor, ELISA | MDCK, H1N1 | 24 h | IC50 | 30.2 µM
COC(=O)OCOc1c2n(ccc1=O)N([C@@H]1c3ccccc3SCc3c1ccc(F)c3F)[C@@H]1COCCN1C2=O | Influenza A virus | viral replication, inhibitor | MDCK, H1N1 WSN |  | EC50 | 0.000946 µM
CC(C)C(=O)OC[C@H]1O[C@@H](n2ccc(NO)nc2=O)[C@H](O)[C@@H]1O | Influenza A virus | viral replication, inhibitor, ELISA | MDCK, H1N1 | 24 h | IC50 | 28.3 µM
CC(=O)NC[C@H]1CN(c2ccc(N3CCOCC3)c(F)c2)C(=O)O1 | Enterococcus | microbial growth, broth dilution | VRE |  | MIC | 2 mg/L (≈ 5.93 µM)
N=C(CC(O)c1cc2c(F)cc(F)cc2c2cc(C(F)(F)F)ccc12)Nc1ccc(F)c(F)c1 (stereo not shown) | Plasmodium knowlesi | parasite growth, SYBR Green |  |  | IC50 | 0.0024 µM
CC[C@H](C)C[C@H](C)CCCCCCCCC(=O)N[C@H]1C[C@@H](O)[C@@H](NCCN)NC(=O)[C@@H]2[C@@H](O)CCN2C(=O)[C@H]([C@H](O)CCN)NC(=O)[C@H]([C@H](O)[C@@H](O)c2ccc(O)cc2)NC(=O)[C@@H]2C[C@@H](O)CN2C(=O)[C@H]([C@@H](C)O)NC1=O | Pichia kudriavzevii | microbial growth, broth dilution | ATCC14243 | 48 h | MIC | 4 mg/L (≈ 3.66 µM)
Nc1ccn([C@@H]2O[C@H](CO)[C@@H](O)C2(F)F)c(=O)n1 | Influenza A virus | viral replication, inhibitor, ELISA | MDCK, H1N1 | 24 h | IC50 | 0.64 µM
N.N.[Cl][Pt][Cl] | SU-DHL-8 | cell growth or viability, ATP luminescence |  | 10 µM, 72 h | inhibition | 100%
O=c1[nH]cc(F)c(=O)[nH]1 | Influenza A virus | viral replication, inhibitor, ELISA | MDCK, H1N1 | 24 h | IC50 | 50.4 µM
O=c1c2ccccc2[se]n1-c1ccccc1 | Enterovirus A | viral replication | Vero, EV71 | 48 h | IC50 | 7.1 µM
